{"source": "ChEMBL document CHEMBL2086264", "key": {"Bacillus anthracis [1]": {"test_system": "Bacillus anthracis", "assay": "Inhibition of DNA synthesis in Bacillus anthracis sterne assessed as Inhibition of [3H]thymidine incorporation into DNA incubated for 15 mins prior to [3H]thymidine addition measured after 30 mins by scintillation counting", "type": "functional, organism-based"}, "[2]": {"test_system": "Staphylococcus aureus subsp. aureus RN4220", "assay": "Inhibition of PlsY in Staphylococcus aureus RN4220 harboring gpsA mutant assessed as 36C phophotidylglycerol formation at 50 uM after 2.5 hrs by mass spectrophotometry", "procedure,_shortened": "(§1)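 RN4220 grown in Luria-Bertani broth at 37°C to OD600 0.5. 50 mL aliquots treated for 2.5 h alongside a DMSO control. Cells PBS-washed, lipids extracted by Bligh–Dyer. Phosphatidylglycerol molecular species distribution determined by mass spectrometry.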"}, "[3]": {"test_system": "Staphylococcus aureus subsp. aureus RN4220", "assay": "Inhibition of PlsY in Staphylococcus aureus RN4220 harboring gpsA mutant assessed as accumulation of long chain acyl-ACP at 12.5 to 100 uM after 2.5 hrs by Western blot analysis", "procedure,_shortened": "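Mid-log RN4220 (OD600 0.5) in 50 mL aliquots treated with compound at 37°C. Cell extracts loaded according to OD600 for similar total protein. Acyl-ACP species separated on 15% polyacrylamide gels containing 2 M urea, then detected by western blot with anti-ACP antibody.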"}, "[4]": {"test_system": "Staphylococcus aureus subsp. aureus RN4220", "assay": "Inhibition of PlsY in Staphylococcus aureus RN4220 harboring gpsA mutant assessed as Fab4-mediated fatty acid chain elongation measured as 16C fatty acid level at 25 uM after 2.5 hrs by mass spectrophotometry", "set-up": "scale not given: the % may be the effect or the level left", "procedure,_shortened": "(§2)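 RN4220 grown in Luria-Bertani broth at 37°C with 225 rpm shaking to OD600 0.5. 50 mL cultures treated for 2.5 h alongside a DMSO control. Lipids extracted by Bligh–Dyer and fatty acids analyzed by gas chromatography. Weight percent, mean of duplicates; not detected means <1%.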"}, "Enterococcus faecalis": {"test_system": "Enterococcus faecalis", "assay": "Antibacterial activity against Enterococcus faecalis ATCC 33186 after overnight incubation by microbroth dilution assay", "type": "functional", "procedure,_shortened": "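CLSI microbroth dilution in Mueller-Hinton broth; compounds dissolved in DMSO, twofold serial dilutions giving final 200–0.0125 µg/mL. Inoculum from single colony grown at 37°C to mid-log (OD600 0.5), diluted to final OD600 0.0005 (~10^5 CFU/mL). Incubated overnight at 37°C; MIC = lowest concentration inhibiting 90% of visible growth.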"}, "Streptococcus pneumoniae": {"test_system": "Streptococcus pneumoniae", "assay": "Antibacterial activity against Streptococcus pneumoniae R6 after overnight incubation by microbroth dilution assay", "type": "functional", "procedure,_shortened": "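CLSI M7A7 microbroth dilution in Mueller-Hinton broth; S. pneumoniae broth given 5% lysed horse blood. DMSO stocks of 10 mg/mL; twofold dilutions to final 200–0.0125 µg/mL. Mid-log inoculum (OD600 0.5) diluted to final OD600 0.0005 (~10^5 CFU/mL). Overnight at 37°C; MIC is the lowest concentration inhibiting 90% of visible growth.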"}, "[5]": {"test_system": "Staphylococcus aureus subsp. aureus RN4220", "assay": "Inhibition of PlsY in Staphylococcus aureus RN4220 harboring gpsA mutant assessed as Fab4-mediated fatty acid chain elongation measured as 21C fatty acid level at 50 uM after 2.5 hrs by mass spectrophotometry", "set-up": "scale not given: the % may be the effect or the level left", "procedure,_shortened": "as §2"}, "[6]": {"test_system": "Staphylococcus aureus subsp. aureus RN4220", "assay": "Inhibition of PlsY in Staphylococcus aureus RN4220 harboring gpsA mutant assessed as Fab4-mediated fatty acid chain elongation measured as 17C fatty acid level at 25 uM after 2.5 hrs by mass spectrophotometry", "set-up": "scale not given: the % may be the effect or the level left", "procedure,_shortened": "as §2"}, "[7]": {"test_system": "Staphylococcus aureus subsp. aureus RN4220", "assay": "Inhibition of PlsY in Staphylococcus aureus RN4220 harboring gpsA mutant assessed as Fab4-mediated fatty acid chain elongation measured as 19C fatty acid level at 25 uM after 2.5 hrs by mass spectrophotometry", "set-up": "scale not given: the % may be the effect or the level left", "procedure,_shortened": "as §2"}, "Bacillus anthracis [8]": {"test_system": "Bacillus anthracis", "assay": "Growth inhibition of Bacillus anthracis sterne at 5 uM measured immediately post-compound addition", "type": "functional, organism-based"}, "[9]": {"test_system": "Staphylococcus aureus subsp. aureus RN4220", "assay": "Inhibition of PlsY in Staphylococcus aureus RN4220 harboring gpsA mutant assessed as Fab4-mediated fatty acid chain elongation measured as 15C fatty acid level at 25 uM after 2.5 hrs by mass spectrophotometry", "set-up": "scale not given: the % may be the effect or the level left", "procedure,_shortened": "as §2"}, "Staphylococcus aureus [10]": {"test_system": "Staphylococcus aureus", "assay": "Inhibition of DNA synthesis in Staphylococcus aureus RN4220 harboring gpsA mutant assessed as inhibition of [3H]thymidine incorporation into DNA at 50 uM incubated for 15 mins before [3H]thymidine addition measured after 30 mins by scintillation counting", "type": "functional, organism-based", "procedure,_shortened": "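RN4220 at OD600 0.5 in 10 mL aliquots, 15 min with compound. Then 30 min with 10 µCi label: 3H amino acid mix (protein), [3H]thymidine (DNA) or [3H]uracil (stable RNA). Cells collected on 0.45 µm filters, counted, OD600-normalized and expressed relative to untreated cells. Duplicates, mean with standard error.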"}, "Staphylococcus aureus [11]": {"test_system": "Staphylococcus aureus", "assay": "Growth inhibition of Staphylococcus aureus RN4220 harboring gpsA mutant at >= 25 uM measured over 2 hrs by spectrophotometry", "type": "functional, organism-based"}, "[12]": {"test_system": "Staphylococcus aureus subsp. aureus RN4220", "assay": "Inhibition of PlsY in Staphylococcus aureus RN4220 harboring gpsA mutant assessed as 35C phophotidylglycerol formation at 50 uM after 2.5 hrs by mass spectrophotometry", "procedure,_shortened": "as §1"}, "[13]": {"test_system": "Staphylococcus aureus subsp. aureus RN4220", "assay": "Inhibition of PlsY-mediated lipid synthesis in Staphylococcus aureus RN4220 harboring gpsA mutant assessed as increase in [14C]-labeled free fatty acid level"}}, "note": "Calls of active or inactive are those of the source. The calls are words filed in the database; no cut-off is given here."}
{"smiles": "O=C(CCCCCCCc1ccccc1)NS(=O)(=O)Oc1ccccc1", "values": [{"measurement": "inhibition", "setting": "Bacillus anthracis [1]", "value": "Active"}, {"measurement": "inhibition", "setting": "[2]", "value": "Active"}, {"measurement": "inhibition", "setting": "[3]", "value": "Active"}, {"measurement": "Activity", "setting": "[4]", "value": 5, "unit": "%"}, {"measurement": "MIC90", "setting": "Enterococcus faecalis", "value": 100, "unit": "µg/mL"}, {"measurement": "MIC90", "setting": "Streptococcus pneumoniae", "value": 100, "unit": "µg/mL"}, {"measurement": "Activity", "setting": "[5]", "value": 14, "unit": "%"}, {"measurement": "Activity", "setting": "[6]", "value": 10, "unit": "%"}, {"measurement": "Activity", "setting": "[7]", "value": 18, "unit": "%"}, {"measurement": "growth inhibition (GI)", "setting": "Bacillus anthracis [8]", "value": "Active"}, {"measurement": "Activity", "setting": "[9]", "value": 37, "unit": "%"}, {"measurement": "inhibition", "setting": "Staphylococcus aureus [10]", "value": "inactive"}, {"measurement": "growth inhibition (GI)", "setting": "Staphylococcus aureus [11]", "value": "Active"}, {"measurement": "inhibition", "setting": "[12]", "value": "Active"}, {"measurement": "inhibition", "setting": "[13]", "value": "Active"}]}
